From ChEMBL document CHEMBL3272061, “Experiments of synthesis of dl-camptothecin. 4. Synthesis and antileukemic activity of dl-camptothecin analogues” (J Med Chem, 1976)
Activity calls are given as the source filed them. The rule behind the calls is not given here.

What was measured:
L1210 [1] = experiment: Antileukemic activity against mouse L1210 cells allografted in BDF1 mouse assessed as increase in life span of host at 27.9 umol/kg, ip relative to control; assay type: functional
In short: (§1)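 BDF1 mice, 5 weeks old, were inoculated ip with 5×10^5 L1210 cells; test groups had 4 males and 4 females, controls 5 males and 5 females. A single ip dose was given on the day after inoculation, as a suspension in vehicle for the insoluble compounds. Read-out was increase in life span over controls, with survivors past 30 days counted as 30 days.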

L1210 [2] = experiment: Antileukemic activity against mouse L1210 cells allografted in BDF1 mouse assessed as increase in life span of host at 69.8 umol/kg, ip relative to control; assay type: functional; in short: as §1
L1210 [3] = experiment: Antileukemic activity against mouse L1210 cells allografted in BDF1 mouse assessed as increase in life span of host at 4.87 umol/kg, ip relative to control; assay type: functional; in short: as §1
L1210 [4] = experiment: Antileukemic activity against mouse L1210 cells allografted in BDF1 mouse assessed as host survival at 4.87 umol/kg, ip after 30 days; assay type: functional, organism-based
In short: (§2)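 BDF1 mice, 5 weeks old, were inoculated ip with 5×10^5 L1210 cells in 0.1 ml saline. Test groups were 4 male and 4 female mice; controls were 5 male and 5 female. Insoluble compounds were suspended in vehicle. Dosing was ip, either once on the day after inoculation or daily for 5 days. Read-out was increase in life span over controls. Mice alive beyond 30 days were counted as 30 days and scored as survivors.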

Mus musculus = species: Mus musculus; experiment: Toxicity in mouse L1210 cells allografted BDF1 mouse; assay type: organism-based
[5] = Solubility of the compound; assay type: physicochemical
L1210 [6] = experiment: Antileukemic activity against mouse L1210 cells allografted in BDF1 mouse assessed as host survival at 5.74 umol/kg, ip after 30 days; assay type: functional, organism-based; in short: as §2
L1210 [7] = experiment: Antileukemic activity against mouse L1210 cells allografted in BDF1 mouse assessed as host survival at 28.7 umol/kg, ip after 30 days; assay type: functional, organism-based; in short: as §2
L1210 [8] = experiment: Antileukemic activity against mouse L1210 cells allografted in BDF1 mouse assessed as host survival at 287 umol/kg, ip after 30 days; assay type: functional, organism-based; in short: as §2
L1210 [9] = experiment: Antileukemic activity against mouse L1210 cells allografted in BDF1 mouse assessed as host survival at 26.3 umol/kg, ip after 30 days; assay type: functional, organism-based; in short: as §2
L1210 [10] = experiment: Antileukemic activity against mouse L1210 cells allografted in BDF1 mouse assessed as increase in life span of host at 5.74 umol/kg, ip relative to control; assay type: functional; in short: as §1
L1210 [11] = experiment: Antileukemic activity against mouse L1210 cells allografted in BDF1 mouse assessed as increase in life span of host at 28.7 umol/kg, ip relative to control; assay type: functional; in short: as §1
L1210 [12] = experiment: Antileukemic activity against mouse L1210 cells allografted in BDF1 mouse assessed as increase in life span of host at 71.8 umol/kg, ip relative to control; assay type: functional; in short: as §1
L1210 [13] = experiment: Antileukemic activity against mouse L1210 cells allografted in BDF1 mouse assessed as increase in life span of host at 144 umol/kg, ip relative to control; assay type: functional; in short: as §2
L1210 [14] = experiment: Antileukemic activity against mouse L1210 cells allografted in BDF1 mouse assessed as increase in life span of host at 287 umol/kg, ip relative to control; assay type: functional; in short: as §1
L1210 [15] = experiment: Antileukemic activity against mouse L1210 cells allografted in BDF1 mouse assessed as increase in life span of host at 26.3 umol/kg, ip relative to control; assay type: functional; in short: as §1
L1210 [16] = experiment: Antileukemic activity against mouse L1210 cells allografted in BDF1 mouse assessed as increase in life span of host at 24.4 umol/kg, ip relative to control; assay type: functional; in short: as §1
L1210 [17] = experiment: Antileukemic activity against mouse L1210 cells allografted in BDF1 mouse assessed as increase in life span of host at 61 umol/kg, ip relative to control; assay type: functional; in short: as §1
L1210 [18] = experiment: Antileukemic activity against mouse L1210 cells allografted in BDF1 mouse assessed as increase in life span of host at 45.7 umol/kg, ip relative to control; assay type: functional; in short: as §1
L1210 [19] = experiment: Antileukemic activity against mouse L1210 cells allografted in BDF1 mouse assessed as host survival at 61 umol/kg, ip after 30 days; assay type: functional, organism-based; in short: as §2
L1210 [20] = experiment: Antileukemic activity against mouse L1210 cells allografted in BDF1 mouse assessed as host survival at 45.7 umol/kg, ip after 30 days; assay type: functional, organism-based; in short: as §2
L1210 [21] = experiment: Antileukemic activity against mouse L1210 cells allografted in BDF1 mouse assessed as increase in life span of host at 65.1 umol/kg, ip relative to control; assay type: functional; in short: as §1
L1210 [22] = experiment: Antileukemic activity against mouse L1210 cells allografted in BDF1 mouse assessed as increase in life span of host at 130 umol/kg, ip relative to control; assay type: functional; in short: as §2
L1210 [23] = experiment: Antileukemic activity against mouse L1210 cells allografted in BDF1 mouse assessed as host survival at 5.56 umol/kg, ip after 30 days; assay type: functional, organism-based; in short: as §2
L1210 [24] = experiment: Antileukemic activity against mouse L1210 cells allografted in BDF1 mouse assessed as host survival at 26 umol/kg, ip after 30 days; assay type: functional, organism-based
In short: (§3)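 BDF1 mice, 5 weeks old; test groups four males + four females, controls five + five. 5×10^5 L1210 cells in 0.1 ml saline given ip. Compound, suspended in suspending vehicle (sodium salt dissolved), injected ip once on the day after inoculation. Survival followed to 30 days; mice surviving beyond 30 days counted as 30 days and scored as survivor fraction; activity as increased life span over controls.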

L1210 [25] = experiment: Antileukemic activity against mouse L1210 cells allografted in BDF1 mouse assessed as host survival at 65.1 umol/kg, ip after 30 days; assay type: functional, organism-based; in short: as §3
L1210 [26] = experiment: Antileukemic activity against mouse L1210 cells allografted in BDF1 mouse assessed as host survival at 130 umol/kg, ip after 30 days; assay type: functional, organism-based; in short: as §3
L1210 [27] = experiment: Antileukemic activity against mouse L1210 cells allografted in BDF1 mouse assessed as increase in life span of host at 26 umol/kg, ip relative to control; assay type: functional; in short: as §1

Molecule `C#CCC1(O)C(=O)OCc2c1cc1n(c2=O)Cc2cc3ccccc3nc2-1` (racemic) has an ILS at 27.9 µmol/kg (L1210 [1]) greater than 117%, an ILS at 69.8 µmol/kg (L1210 [2]) greater than 149% and an ILS at 4.87 µmol/kg (L1210 [3]) of 58%. For the same molecule, the Activity (L1210 [4]) was “inactive”, the Activity (Mus musculus) was “Toxic” and the solubility [5] was “Insoluble”.

With `CCC1(O)C(=O)OCc2c1cc1n(c2=O)Cc2cc3ccccc3nc2-1` (racemic) the Activity (L1210 [6]) was “inactive”, the Activity (L1210 [7]) was “inactive” and the Activity (L1210 [8]) was “inactive”. The Activity (L1210 [9]) was “inactive”, the solubility [5] was “Insoluble” and the ILS at 5.74 µmol/kg (L1210 [10]) was 16%. For the same molecule, the ILS at 28.7 µmol/kg (L1210 [11]) was 84%, the ILS at 71.8 µmol/kg (L1210 [12]) was greater than 155% and the ILS at 144 µmol/kg (L1210 [13]) was greater than 60%. It also gave an ILS at 287 µmol/kg (L1210 [14]) of -43% and an ILS at 26.3 µmol/kg (L1210 [15]) of 6%.

With `O=C1OCc2c(cc3n(c2=O)Cc2cc4ccccc4nc2-3)C1(O)Cc1ccccc1` (racemic) the ILS at 24.4 µmol/kg (L1210 [16]) was greater than 171%, the ILS at 61 µmol/kg (L1210 [17]) was -34% and the ILS at 45.7 µmol/kg (L1210 [18]) was 12%. The Activity (L1210 [19]) was “inactive”, the Activity (L1210 [20]) was “inactive” and the Activity (Mus musculus) was “Toxic”. The solubility [5] was “Insoluble”.

With `C=CCC1(CC=C)C(=O)OCc2c1cc1n(c2=O)Cc2cc3ccccc3nc2-1` the ILS at 65.1 µmol/kg (L1210 [21]) was 5%, the ILS at 130 µmol/kg (L1210 [22]) was 1% and the Activity (L1210 [23]) was “inactive”. The Activity (L1210 [24]) was “inactive”, the Activity (L1210 [25]) was “inactive” and the Activity (L1210 [26]) was “inactive”. For the same molecule, the solubility [5] was “Insoluble” and the ILS at 26 µmol/kg (L1210 [27]) was -8%.
